Source: PMC3625064 (Molecular cell, 2012)
Residue numbers refer to the chain shown, from its start. Names may count otherwise. Values belong to the molecule of their own block, whether it stands above or below them. No end group written: not given here.

How the values were obtained:
LSD2 [1] = biological target: T1, LSD2 (Homo sapiens, UniProt Q8NB78); experiment: H3K4me2 peptide; format: biochemical; details: 50 μM H3K4me2 peptide (1–21), 50 mM Tris-HCl pH 8.5, 50 mM KCl, 5 mM MgCl2, 5% glycerol, 37°C, 30 min; MALDI-TOF MS
T1 sequence (Q8NB78 1-822): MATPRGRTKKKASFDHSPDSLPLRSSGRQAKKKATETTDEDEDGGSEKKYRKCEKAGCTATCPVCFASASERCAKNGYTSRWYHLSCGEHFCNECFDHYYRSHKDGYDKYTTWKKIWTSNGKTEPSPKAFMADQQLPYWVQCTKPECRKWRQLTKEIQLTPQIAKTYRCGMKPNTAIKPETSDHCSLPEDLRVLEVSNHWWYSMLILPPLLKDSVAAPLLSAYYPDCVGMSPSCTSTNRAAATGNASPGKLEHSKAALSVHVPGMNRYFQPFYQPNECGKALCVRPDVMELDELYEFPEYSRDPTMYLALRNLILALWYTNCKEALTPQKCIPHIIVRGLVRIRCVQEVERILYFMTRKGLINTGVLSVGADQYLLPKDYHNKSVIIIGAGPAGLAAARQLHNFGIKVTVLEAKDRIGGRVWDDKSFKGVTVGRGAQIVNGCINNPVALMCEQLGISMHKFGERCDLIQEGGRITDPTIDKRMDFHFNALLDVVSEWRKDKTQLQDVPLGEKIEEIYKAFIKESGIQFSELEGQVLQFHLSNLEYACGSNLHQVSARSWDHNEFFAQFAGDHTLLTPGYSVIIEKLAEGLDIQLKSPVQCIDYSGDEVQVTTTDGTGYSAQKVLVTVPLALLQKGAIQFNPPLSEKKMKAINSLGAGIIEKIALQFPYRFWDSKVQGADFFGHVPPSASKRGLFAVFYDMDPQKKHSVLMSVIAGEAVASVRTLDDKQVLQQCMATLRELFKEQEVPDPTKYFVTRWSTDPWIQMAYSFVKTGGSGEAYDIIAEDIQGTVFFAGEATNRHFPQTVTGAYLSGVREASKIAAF
In short: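 Purified LSD2, full-length or truncated (residues 51–822), incubated with NPAC-derived peptides or proteins and 50 μM H3K4me2 peptide (residues 1–21, >95% pure by HPLC and MS) in 50 mM Tris-HCl pH 8.5, 50 mM KCl, 5 mM MgCl2, 5% glycerol, 37°C, 30 min. Products desalted on C18 tips; MALDI-TOF MS at constant laser intensity across samples.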

LSD2 [2] = biological target: T1, LSD2; experiment: nucleosome demethylation assay, stimulation; format: biochemical
[3] = biological target: T2, LSD2 (residues 51–822), as crystallised with NPAC (human, UniProt Q8NB78 51-822); experiment: crystal structure
T2 sequence: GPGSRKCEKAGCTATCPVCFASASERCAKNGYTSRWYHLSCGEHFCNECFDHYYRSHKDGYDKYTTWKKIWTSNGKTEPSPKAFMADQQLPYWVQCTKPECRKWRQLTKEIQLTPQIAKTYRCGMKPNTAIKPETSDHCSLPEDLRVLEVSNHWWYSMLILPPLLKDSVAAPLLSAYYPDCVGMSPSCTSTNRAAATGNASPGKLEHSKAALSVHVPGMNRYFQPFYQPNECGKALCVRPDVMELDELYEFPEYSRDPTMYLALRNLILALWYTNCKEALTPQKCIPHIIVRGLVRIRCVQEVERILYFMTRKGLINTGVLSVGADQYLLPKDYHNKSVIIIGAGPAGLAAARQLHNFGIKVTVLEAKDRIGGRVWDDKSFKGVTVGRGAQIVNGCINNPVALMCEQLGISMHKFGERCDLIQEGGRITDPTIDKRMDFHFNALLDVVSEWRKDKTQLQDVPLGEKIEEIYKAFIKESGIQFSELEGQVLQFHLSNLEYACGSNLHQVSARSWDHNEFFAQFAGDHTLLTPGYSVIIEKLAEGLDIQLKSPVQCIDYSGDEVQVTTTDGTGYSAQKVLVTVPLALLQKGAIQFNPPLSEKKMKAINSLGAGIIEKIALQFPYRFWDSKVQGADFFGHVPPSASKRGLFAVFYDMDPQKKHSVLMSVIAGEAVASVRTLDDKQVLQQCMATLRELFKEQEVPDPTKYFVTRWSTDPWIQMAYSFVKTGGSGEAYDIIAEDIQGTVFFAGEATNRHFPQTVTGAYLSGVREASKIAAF

LSD2 [4] = biological target: T1, LSD2; experiment: GST pull-down of His-LSD2; format: binding; details: GST pull-down of purified His-LSD2, SDS-PAGE, Coomassie blue staining
In short: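 GST and GST-tagged wild-type or mutant NPAC proteins (linker-region and binding-site mutants) were used to pull down purified His-LSD2. His-LSD2 in input and bound fractions was resolved by SDS-PAGE and stained with Coomassie blue.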

[5] = biological target: T3, LSD2 used for isothermal titration calorimetry (human, UniProt Q8NB78 1-822); experiment: ITC
T3 sequence (looked up): T1 sequence (Q8NB78 1-822)

LSD1 = experiment: nucleosome demethylation by LSD1, stimulation by NPAC; format: biochemical, human; details: nucleosomes; Figure S1B
nucleosomal H3K4me2 = experiment: nucleosome demethylation assay, demethylase activity toward nucleosomal H3K4me2; format: biochemical; details: recombinant NPAC, or NPAC complex purified from HeLa cells via TAP; immunoblot
In short: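 Nucleosomes purified from HeLa cells were incubated with tandem-affinity-purified NPAC or LSD2 complexes from HeLa cells, with or without added recombinant NPAC. H3K4 demethylation was assessed by SDS-PAGE and immunoblot with methylation-specific histone H3 antibodies.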

LSD2 [6] = biological target: T1, LSD2; experiment: shorter H3K4me2 peptide; format: biochemical; details: H3K4me2 peptide (residues 1–15) as substrate; Figures S6A and S6B
In short: (§1)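 Purified LSD2 (full-length or residues 51–822) was incubated with NPAC-derived peptides or proteins and an H3K4me2 peptide substrate. Products were desalted on C18 tips and analysed by MALDI-TOF MS at constant laser intensity for me1/me2 masses.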

[7] = tested on: LSD2 histone demethylation in U2OS cells; experiment: immunofluorescence of histone marks in U2OS cells coexpressing LSD2 and NPAC; format: cell-based; details: coexpression of NPAC and LSD2; Figure S1D and data not shown
In short: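 U2OS cells were transiently transfected with GFP-LSD2 alone or together with NPAC. Histone methylation marks were then detected by immunofluorescence with DAPI as DNA counterstain. Cells expressing similar levels of GFP-LSD2 were compared.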

LSD2 [8] = biological target: T1, LSD2; experiment: longer H3K4me2 peptide; format: biochemical; details: H3K4me2 peptide (1–44) as substrate; Figure S6C
In short: as §1

Molecule: DPHFHHFLLSQT [NP.WT]
- cofactor activity for LSD2 with H3K4me2 peptide (residues 1–21) as substrate (LSD2 [1]): can stimulate LSD2-mediated demethylation of H3K4me2 peptides
- cofactor activity stimulating LSD2 demethylation of nucleosomes and synthetic histone peptides (summary) (LSD2 [2]; independent of PWWP module, discussion): robust cofactor activity

B2: NP.d3: truncation protein containing the linker region, residues 152–252; GST-tagged (protein)
chain: SERGSKSPLKRAQEQSPRKRGRPPKDEKDLTIPESSTVKGMMAGPMAAFKWQPTASEPVKDADPHFHHFLLSQTEKPAVCYQAITKKLKICEEETGSTSIQ
modifications: left off: GST, end not stated, kept
- cofactor activity for LSD2 with H3K4me2 peptide (residues 1–21) as substrate (LSD2 [1]): strong cofactor activity for LSD2
- LSD2 binding / interaction (LSD2 [4]): capable of directly interacting with LSD2
- LSD2 binding / interaction (LSD2 [4]; listed as linker region of NPAC): sufficient for LSD2 binding

Molecule: DPHFHHFLLSQT (peptide, UniProt Q49A26 214-225, looked up) [wild-type NPAC dodecapeptide (residues 214–225)]
- Kd [5]: 920 ± 80 nM

B4: NPAC F217A protein: full-length F217A NPAC protein (protein, UniProt Q49A26 1-553, looked up, variant F217A)
chain: MAAVSLRLGDLVWGKLGRYPPWPGKIVNPPKDLKKPRGKKCFFVKFFGTEDHAWIKVEQLKPYHAHKEEMIKINKGKRFQQAVDAVEEFLRRAKGKDQTSSHNSSDDKNRRNSSEERSRPNSGDEKRKLSLSEGKVKKNMGEGKKRVSSGSSERGSKSPLKRAQEQSPRKRGRPPKDEKDLTIPESSTVKGMMAGPMAAFKWQPTASEPVKDADPHAHHFLLSQTEKPAVCYQAITKKLKICEEETGSTSIQAADSTAVNGSITPTDKKIGFLGLGLMGSGIVSNLLKMGHTVTVWNRTAEKCDLFIQEGARLGRTPAEVVSTCDITFACVSDPKAAKDLVLGPSGVLQGIRPGKCYVDMSTVDADTVTELAQVIVSRGGRFLEAPVSGNQQLSNDGMLVILAAGDRGLYEDCSSCFQAMGKTSFFLGEVGNAAKMMLIVNMVQGSFMATIAEGLTLAQVTGQSQQTLLDILNQGQLASIFLDQKCQNILQGNFKPDFYLKYIQKDLRLAIALGDAVNHPTPMAAAANEVYKRAKALDQSDNDMSAVYRAYIH
modifications: full-length
- cofactor activity of full-length NPAC protein, more NPAC and LSD2 proteins (LSD2 [2]; nucleosome demethylation, more NPAC and LSD2 proteins used, Figure S6E): residual stimulatory activity
- stimulation of LSD2 demethylation of the longer H3K4me2 peptide (1–44) (LSD2 [8]): very weak or undetectable

Continued, in another order:

- binding result [3]: binds
B1: NPAC linker region (amino acids 152–268), as crystallised with LSD2 (domain or fragment, UniProt Q49A26 152-268, looked up)
chain: SERGSKSPLKRAQEQSPRKRGRPPKDEKDLTIPESSTVKGMMAGPMAAFKWQPTASEPVKDADPHFHHFLLSQTEKPAVCYQAITKKLKICEEETGSTSIQAADSTAVNGSITPTDK

- Kd [5]: 930 ± 70 nM
Molecule: DPHAHHFLLSQT (peptide, UniProt Q49A26 214-225, looked up) [NPAC dodecapeptide (residues 214–225) F217A]

- cofactor activity with shorter H3K4me2 peptide (residues 1–15) (LSD2 [6]): did not detect NPAC cofactor activity
B3: NPAC: NPAC/GLYR1 (UniProtKB/Swiss-Prot ID: Q49A26), contains PWWP domain, AT-hook motif, and dehydrogenase domain (protein, UniProt Q49A26 1-553, looked up)
Cytokine-like nuclear factor …: B4 chain with A217F
modifications: His tag
- stimulatory effect on nucleosome demethylation by LSD1 (LSD1): no stimulatory effect
- histone demethylase activity toward nucleosomes (nucleosomal H3K4me2): possesses no demethylase activity
- change of H3K9me2 and other histone marks [7]: no detectable changes
